Results from different studies.
Lines come from different studies, so protocols differ.
Target: Cholinesterase (BCHE, Homo sapiens, UniProt P06276)
Effect on: enzyme activity
Action: inhibitor

CC(C)c1ccc(OP(=O)(Oc2ccc(C(C)C)cc2)Oc2ccc(C(C)C)cc2)cc1 — IC50 (liver microsomes): > 20 µg/mL
C=CCn1c2cc(OC(=O)CCCCN3CCN(Cc4ccc(Cl)cc4)CC3)ccc2c2ccnc(C)c21 — IC50 (Ellman): 674 nM
Cc1ccccc1OP(=O)(Oc1ccccc1C)Oc1ccccc1C — IC50: ~330 nM
C=CCn1c2cc(OC(=O)CCCN3CCN(Cc4ccccc4)CC3)ccc2c2ccnc(C)c21 — IC50 (Ellman): 163 nM
O=c1[nH]cc(Br)c(=O)[nH]1 — IC50 (Ellman): 292 nM
C=CCn1c2cc(OC(=O)CCCCN3CCN(Cc4ccc(C(F)(F)F)cc4)CC3)ccc2c2ccnc(C)c21 — IC50 (Ellman): 204 nM
C[C@@H]1CCCN1CCCCOc1ccc2occc(=O)c2c1 — IC50 (Ellman; pH 7.4): 48500 nM
O=c1[nH]cc(CO)c(=O)[nH]1 — IC50 (Ellman): 443 nM
C=CCn1c2cc(OC(=O)CCCCN3CCN(Cc4cccc(Cl)c4)CC3)ccc2c2ccnc(C)c21 — IC50 (Ellman): 568 nM
CS(=O)(=O)n1cc(Br)c(=O)[nH]c1=O — IC50 (Ellman): 195 nM
CC(C)c1ccccc1OP(=O)(Oc1ccccc1C(C)C)Oc1ccccc1C(C)C — IC50 (liver microsomes): > 20 µg/mL
C#CCNc1nc(NCCCC2CCN(Cc3ccccc3)CC2)c(C#N)cc1C#N — IC50 (Ellman): 1920 nM
Clc1ccc(Nc2nc3ccccc3c3[nH]c(C4CCCCC4)nc23)cc1Cl — IC50: 4910 nM
